Experimental data collected from several papers.
Each line is one published result; the experiments were not run side by side.
Target: Protein kinase C epsilon type (PRKCE, Homo sapiens, UniProt Q02156)
One construct used (Q02156 1-737): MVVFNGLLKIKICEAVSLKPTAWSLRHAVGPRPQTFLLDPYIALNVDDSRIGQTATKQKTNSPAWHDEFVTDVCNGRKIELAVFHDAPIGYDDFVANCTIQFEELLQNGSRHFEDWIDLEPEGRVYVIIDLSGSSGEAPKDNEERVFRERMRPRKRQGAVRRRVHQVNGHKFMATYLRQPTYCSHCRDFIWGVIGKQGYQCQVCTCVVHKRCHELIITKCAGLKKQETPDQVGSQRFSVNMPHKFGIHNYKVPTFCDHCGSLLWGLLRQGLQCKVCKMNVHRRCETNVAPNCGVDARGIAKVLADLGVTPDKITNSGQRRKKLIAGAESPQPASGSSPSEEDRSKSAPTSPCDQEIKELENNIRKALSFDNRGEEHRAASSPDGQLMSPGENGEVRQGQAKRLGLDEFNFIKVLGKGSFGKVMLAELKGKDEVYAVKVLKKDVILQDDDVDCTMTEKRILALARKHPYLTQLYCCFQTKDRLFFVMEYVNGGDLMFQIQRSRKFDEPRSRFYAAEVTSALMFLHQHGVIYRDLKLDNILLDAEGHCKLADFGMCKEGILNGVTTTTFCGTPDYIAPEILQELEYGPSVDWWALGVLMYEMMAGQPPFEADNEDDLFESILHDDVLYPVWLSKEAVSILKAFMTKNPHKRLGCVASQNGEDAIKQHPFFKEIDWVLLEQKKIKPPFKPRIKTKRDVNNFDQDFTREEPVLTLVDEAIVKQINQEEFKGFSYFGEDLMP

SMILES | effect on | mode | method | concentration | measurement | result
O=c1[nH]c2ccccc2n1C1CCN(Cc2ccc(-c3[nH]c4cc5ncnc5cc4nc3-c3ccccc3)cc2)CC1 | cell-free assay | – | – | 0.5 µM | remaining signal | 109%
COc1cc(Nc2ncc(F)c(Nc3ccc4c(n3)NC(=O)C(C)(C)O4)n2)cc(OC)c1OC | binding | – | – | 10 µM | inhibition | 73%
COc1ncccc1-c1cnn2ccc(N3CCN(C(=O)OC(C)C)CC3)nc12 | binding | – | competition with immobilised ligand | 1 µM | remaining binding | 76%
CC(C)(C)c1cc(C=C(C#N)C#N)cc(Br)c1O | enzyme activity | inhibitor | – | 0.5 µM | remaining activity | 108%
Cn1cc(-c2cccc(N3CCc4c(sc5c4CC(C)(C)C5)C3=O)c2CO)cc(Nc2ccncn2)c1=O | enzyme activity | inhibitor | – | 1 µM | inhibition | 1%
Cn1cncc1[C@](O)(COc1ccc(C#N)cc1-c1ccc(OC(F)(F)F)cc1)c1ccc(C#N)cc1 | cell-free assay | – | competition with immobilised ligand | 1 µM | remaining binding | 79%
Cn1cc(-c2cc(F)cc(N3CCn4c(cc5c4CCCC5)C3=O)c2CO)cc(Nc2ccc(N3CCN(C4COC4)CC3)cn2)c1=O | enzyme activity | inhibitor | – | 0.1 µM | inhibition | -4%
C#Cc1n[nH]c2c(-c3cn([C@@H](C)c4ccccn4)c(=O)[nH]c3=O)cc(F)cc12 | enzyme activity | inhibitor | – | 0.1 µM | inhibition | 4.1%
